Assay results pooled from the literature.
Protocols differ between the studies behind these lines.
JAK2: Tyrosine-protein kinase JAK2 (JAK2, Homo sapiens, UniProt O60674)
JAK2 JH1: Tyrosine-protein kinase JAK2, JH1 (JAK2, Homo sapiens, UniProt O60674)

SMILES | target | read-out | action | method | concentration | measurement | value
O=c1[nH]c2ccccc2n1C1CCN(Cc2ccc(-c3[nH]c4cc5ncnc5cc4nc3-c3ccccc3)cc2)CC1 | JAK2 | cell-free assay | – | – | 0.5 µM | remaining signal | 104%
Nc1ncc(-c2nc(N3CCOCC3)nc(N3CCOCC3)n2)c(C(F)F)n1 | JAK2 JH1 | binding | – | competition with immobilised ligand | 10 µM | remaining binding | 65%
CC(C)(C)c1cc(C=C(C#N)C#N)cc(Br)c1O | JAK2 | enzyme activity | inhibitor | – | 0.5 µM | remaining activity | 107%
C#Cc1n[nH]c2c(-c3cn(C(C)c4ccccn4)c(=O)[nH]c3=O)cc(F)cc12 (stereo not drawn) | JAK2 | enzyme activity | inhibitor | – | 1 µM | inhibition | -4.2%
Cn1cc(-c2cccc(N3CCc4c(sc5c4CC(C)(C)C5)C3=O)c2CO)cc(Nc2ccncn2)c1=O | JAK2 | enzyme activity | inhibitor | – | 1 µM | inhibition | -5%
Cn1cncc1[C@](O)(COc1ccc(C#N)cc1-c1ccc(OC(F)(F)F)cc1)c1ccc(C#N)cc1 | JAK2 JH1 | cell-free assay | – | competition with immobilised ligand | 1 µM | remaining binding | 91%
Cn1cc(-c2cc(F)cc(N3CCn4c(cc5c4CCCC5)C3=O)c2CO)cc(Nc2ccc(N3CCN(C4COC4)CC3)cn2)c1=O | JAK2 | enzyme activity | inhibitor | – | 0.1 µM | inhibition | 8%
COc1ncccc1-c1cnn2ccc(N3CCN(C(=O)OC(C)C)CC3)nc12 | JAK2 | binding | – | competition with immobilised ligand | 1 µM | remaining binding | 89%
N#CC1(c2ccccn2)CCN(Cc2cc(C(=O)O)c(=O)n3ccccc23)CC1 | JAK2 JH1 | cell-free assay | – | competition with immobilised ligand | 1 µM | remaining binding | 96%
